This is a sample that favours compounds with a hit; in the whole collection about 0.97% have one here.
Dynein transport = dynein cargo transport inhibition; 3617.4 mouse cells, GR-EGFP nuclear translocation imaging; test concentration mostly 20 µM; stimulated with dexamethasone, 1 µM; hits give low values; z-score, hits read low; actives 0.47% (n = 220,000); AID 1381;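 active means plate z-score of nuclear minus cytoplasmic receptor signal below a set negative limit, without overly bright fluorescence or cell loss, cut at about -3.5 in these data, passing the limit was not always enough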;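 further: z-score of nuclear minus cytoplasmic ring GR-EGFP intensity difference per well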
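Medium: Induction medium lacking tetracycline, stripped serum | Probe or stimulus: 1.0 µM final dexamethasone stimulus | Schedule: 48 h induction, then 1 h compound, then 30 min agonist, 37 °C | Signal: Automated 10x imaging of fixed Hoechst-stained cells | Evaluation: Per-cell GR-EGFP intensity, nucleus versus surrounding cytoplasmic ring, well-averaged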
TNF death inh = TNF-alpha cell death inhibition in Jurkat FADD-/- cells; Jurkat FADD-/- TNF necroptosis rescue, ATP luminescence, 24 h; 0 = TNF only, 100 = no-TNF cells; activation (protection from cell death), % at 10 µM; actives 0.068% (n = 220,000);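 active means activation, meaning protection from cell death, of at least 50% relative to plate controls; inactive means activation below 50%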;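 further: necroptosis triggered by 40 ng/mL TNF-alpha added together with compound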
B2AR ag = agonists of human beta-2 adrenergic receptor inducing internalization; Am2.2-beta2AR cells, FAP receptor internalization, flow cytometry; AID 504454; actives 0.43% (n = 340,000); response, % (concentration not given with the values);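 active means response above a set limit, near 3 SD of response in nonfluorescent compounds, cut at about 42% in these data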
MDM2 E3 inh = blocks human Mdm2 ubiquitin ligase activity; Q00987; cell-based MDM2 ubiquitination luciferase reporter, 2 h; 0 = plate control, 100 = twice control, blank-subtracted; signal enhancement, % at 5 µM; actives 0.11% (n = 210,000); AID 1230;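 active means signal enhancement of 30% or more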;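 further: luminescence tracks abundance of the self-degrading MDM2-luciferase fusion protein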
Target sequence (Q00987 whole entry, looked up, the tested form may be a part): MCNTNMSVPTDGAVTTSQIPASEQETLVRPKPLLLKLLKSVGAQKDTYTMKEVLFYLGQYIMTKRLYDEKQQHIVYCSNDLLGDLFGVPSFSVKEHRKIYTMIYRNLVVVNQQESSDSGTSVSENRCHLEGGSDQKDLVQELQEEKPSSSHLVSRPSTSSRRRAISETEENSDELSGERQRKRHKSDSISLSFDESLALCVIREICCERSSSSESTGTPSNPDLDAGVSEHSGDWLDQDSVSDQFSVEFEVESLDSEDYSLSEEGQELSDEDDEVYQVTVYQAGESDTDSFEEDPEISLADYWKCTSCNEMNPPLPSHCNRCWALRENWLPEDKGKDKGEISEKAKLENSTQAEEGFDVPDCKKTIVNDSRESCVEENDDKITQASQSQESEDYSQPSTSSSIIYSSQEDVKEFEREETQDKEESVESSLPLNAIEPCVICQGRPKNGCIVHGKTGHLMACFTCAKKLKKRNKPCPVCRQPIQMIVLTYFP
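Material: Stable MDM2–luciferase fusion reporter cells | Amount: 2000 cells seeded into each well | Dosing: One concentration, 5 µM, with 0.2% DMSO | Incubation: 4 h cell settling then 2 h compound exposure, 37 °C | Measured by: Luciferase luminescence | Read-out basis: % enhancement relative to plate controls after blank subtraction | Benchmarks: Control and blank well means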
L929 necroptosis = L929 zVAD cell death inhibition. L929 zVAD necroptosis rescue, ATP luminescence, 24 h; with zVAD 60 µM. actives 0.38% (n = 220,000). viability rescue, % at 10 µM;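 active means activation, scaled between plate controls, above about 75%, limit read from the data; inactive means activation under that limit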
Dynein inh conf = dynein cargo transport inhibition, confirmation; shares compounds with Dynein transport; 3617.4 GR-EGFP nuclear translocation imaging, dexamethasone-induced; calls only at 20 µM; actives 69% (n = 1,000);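 active means inhibition of receptor movement into the nucleus at or above a set limit in both runs, with normal cell brightness and cell count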;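 further: dexamethasone at 1 µM final in well for 30 min; nuclear minus cytoplasmic GR-EGFP mean intensity difference in channel 2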
Beta2AR ag CP1 = activates human beta-2 adrenergic receptor; Am2.2-beta2AR cells, FAP surface receptor, flow cytometry; hits give low values; shares compounds with B2AR ag; actives 25% (n = 1,100); percent response (surface receptor), % at 10 µM;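 active means surface receptor percent response at or below 58%, roughly 3 SD from nonfluorescent compounds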
B2AR FAP counter = fluorescence artifact in beta-2AR agonist FAP counterscreen. calls only at 10 µM. Am2.2 cells, FAP fluorogen flow cytometry; hits give low values. shares compounds with B2AR ag. 1,100 tested, under 10 active;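 active means percent response below a set limit in fluorescence channel 1 and below 50% in channel 8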
Numbers stand for hits; - = inactive; . = no result shown; + = active, no number; ! = not confirmed by another sample.

SMILES	Dynein transport	TNF death inh	B2AR ag	MDM2 E3 inh	L929 necroptosis	Beta2AR ag CP1	B2AR FAP counter	others
Cc1cc(N/C=C\c2nnnn2-c2ccc(F)cc2)no1	-	-	-	-	-	.	.
NC(=S)N/N=C/c1ccccc1OC(=O)c1cc2ccccc2oc1=O	.	.	-	.	.	-	-
COCCCNC(=O)c1ccccc1Oc1ccccc1	-	-	-	.	-	.	.
COc1cccc(NC(=O)Nc2ccc(Br)cn2)c1	-	-	-	-	-	.	.
COc1ccc(OC)c(S(=O)(=O)Nc2ccc(O)c3ccccc23)c1	-4.2	-	52	.	-	-	-	Dynein inh conf=-
CC1CCCN(C(C(=O)Nc2ccc3c(c2)OCO3)c2ccccc2)C1 (stereo unspecified)	-	-	-	-	-	-	-
Cn1c(CSc2nc3ccccc3n2C)nc2ccccc21	-	-	-	-	-	.	.
CCCC(=O)N(C1CC(C)C(C#N)(C#N)C1(C#N)C#N)N(C)C (stereo unspecified)	-5.3	-	43	-	-	34	-	Dynein inh conf=-
Cc1ccc([N+](=O)[O-])cc1-c1ccc(/C=C(\C#N)c2[nH]nc(N)c2C#N)o1	-	-	-	-	-	.	.
CCCCCCCCCCOC(=O)Cn1c(COc2cccc(C)c2)[n+](C)c2ccccc21	.	.	-	.	.	-	-
CN(C)c1ccc(-c2nnn(CC(=O)Nc3ccccc3N3CCOCC3)n2)cc1	-	-	-	-	-	-	-
Cc1ccccc1Cn1c(=N)n(CC(=O)c2ccc([N+](=O)[O-])cc2)c2ccccc21	-	-	55	-	-	22	-
CC(=O)c1ccc(OCc2cc(C(=O)N(C)CCOc3ccc(C)cc3)no2)cc1	.	.	86.5	.	.	20.0	-
Cc1ccc(C(C[N+](=O)[O-])Sc2ccc(N)cc2)cc1 (stereo unspecified)	-6.7	-	70	-	-	-	-	Dynein inh conf=+
O=C(COC(=O)Cc1ccc(F)cc1)NC1CCCC1	.	.	-	.	.	.	.
CC(C)CS(=O)(=O)C1=NSC2=NC(=O)/C(=C\c3ccc(OC(=O)c4ccco4)cc3)C(=N)N21	.	.	-	.	.	.	.
CS(=O)(=O)c1ccc(C(=O)OCc2nnc(-c3ccccc3)o2)cc1[N+](=O)[O-]	-6.6	-	85	-	-	-	-	Dynein inh conf=+
CCOn1c(=O)c(-c2ccc(OC)c(OC)c2)[n+]([O-])c2ccccc21	-3.7	-	-	-	-	.	.	Dynein inh conf=-
CCN1CCN(c2ccc(NC(=O)c3ccc([N+](=O)[O-])o3)cc2Cl)CC1	-4.2	-	63	-	-	13	-	Dynein inh conf=+
COc1cccc(/C=N/NC(=S)Nc2cccc(S(=O)(=O)N(C)C)c2)c1	-	-	-	-	-	-	-
Cc1ccccc1OCc1n(CC(=O)OC2CC(C)CCC2C(C)C)c2ccccc2[n+]1C (stereo unspecified)	-	-	108.3!	-	-	-	-
Cc1cc(N2CCN(c3ccc([N+](=O)[O-])c4cccnc34)CC2)c2ccccc2n1	-	-	95	-	-	-	-
Cc1cc(C)n(-c2nc(NC(C)C)nc(NC(C)C)n2)n1	-	-	-	-	-	-	-
CCOC(=O)CSC1=C(C#N)C(c2ccc(Cl)cc2)CC(=O)N1 (stereo unspecified)	-	-	-	-	-	.	.
CC(=O)c1ccc(N2CCN(CC(=O)NCc3ccccc3)CC2)cc1	.	.	-	.	.	.	.
SMILES	Dynein transport	TNF death inh	B2AR ag	MDM2 E3 inh	L929 necroptosis	Beta2AR ag CP1	B2AR FAP counter	others
COCCCNC(=O)c1ccc2c3c(onc13)-c1ccccc1C2=O	-4.9	-	-	-	-	.	.	Dynein inh conf=+
COC(=O)c1ccccc1NC1=C/C(=N\S(=O)(=O)c2cccs2)c2ccccc2C1=O	-	-	-	-	-	.	.
c1cncc(-c2nc(NCc3ccc4c(c3)OCO4)c3ccccc3n2)c1	-	-	-	-	-	-	-
CC(=O)c1cccc(NC(=O)COc2ccc(S(=O)(=O)N3CCCCC3)cc2)c1	-	-	-	-	-	-	-
COCc1nnc(NC(=O)c2cccc(NC(=O)C(C)C)c2)s1	-	-	-	-	-	.	.
CCOC(=O)c1ccc(S(=O)(=O)N2CCN(C3CC(=O)N(c4ccc(OC)cc4)C3=O)CC2)cc1 (stereo unspecified)	.	.	52	.	.	-	-
CCC(NC(=O)c1cc(COc2cncc(Cl)c2)on1)c1ccc(C)cc1 (stereo unspecified)	.	.	-	.	.	-	-
CC(C)COc1ccc(C(=O)OCCN2CCOCC2)c(O)c1	-	-	-	-	-	.	.
CCOC(=O)c1ccc(NC(=O)COc2ccc(S(=O)(=O)N3CCCC3)cc2)cc1	-	-	98	-	-	21	-
Oc1c(CN2CCOCC2)cc(COCc2ccccc2)c2cccnc12	-	-	-	-	-	-	-
COC(=O)c1cc([N+](=O)[O-])c(-n2cncn2)c([N+](=O)[O-])c1	-4.6	-	50	-	-	34	-	Dynein inh conf=+
COc1ccc(CCNC(=O)CSc2nnc(-c3ccccc3)o2)cc1OC	.	.	-	.	.	.	.
CNCc1ccccc1Sc1cc(O)ccc1O	-4	-	68	-	-	-	-	Dynein inh conf=+
CCOc1ccc(C(=O)C(CCC(CN(C)C)C(=O)c2ccc(OCC)cc2)CN(C)C)cc1 (stereo unspecified)	-4.1	-	110	-	-	-	-	Dynein inh conf=-
CN1C2C=C(N(CCc3c[nH]c4ccccc34)C(=O)c3ccc(Cl)cc3)CC1CC2 (stereo unspecified)	-	-	-	-	-	.	.
COc1ccc(-c2nnc(SC3CCOC3=O)n2C2CCCCC2)cc1OC (stereo unspecified)	-	-	-	-	-	.	.
Nc1ccc(S(=O)(=O)c2ccc(Cl)cc2)cc1	-	-	-	-	-	.	.
Cc1ccc(Cn2c(=N)n(CC(=O)c3ccccc3)c3ccccc32)cc1	-	-	58	-	-	-	-
Cc1cnc(C(=O)OCC(=O)Nc2ccc(Br)cc2F)cn1	.	.	-	.	.	.	.
N#Cc1ccc(C(=O)N2CCN(S(=O)(=O)c3ccc(Cl)s3)CC2)cc1	.	.	-	.	.	.	.
COC(=O)c1cc(NC(=O)C2CC(=O)NC(=NCc3ccc(OC)cc3)S2)cc(C(=O)OC)c1 (stereo unspecified)	-	-	-	-	-	.	.
COC(=O)c1cc(NC(=O)c2ccccc2)c(=O)oc1/C=C/Nc1ccc(Oc2ccccc2)cc1	-	-	.	-	-	.	.	Dynein inh conf=-
COc1cc(C(C)=O)ccc1OCC(O)CN1CCN(S(=O)(=O)c2ccccc2)CC1 (stereo unspecified)	-	-	-	-	-	.	.
CCNc1nc(NCC)nc(-n2nc(C)cc2C)n1	-	-	-	-	-	-	-
